Bioassay records (PubChem BioAssay)
Most compounds without a hit are left out; they make up all but 3.5% or so of the library.
MrgX1 ag: activates human MrgX1 receptor signaling; MrgX1-HEK293 cells, Fluo-4 calcium fluorescence, agonist mode; stronger effect = higher value; 310,000 tested, 0.44% active; Q96LB2; B-score at 10 µM; AID 588627;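 active = calcium response B-score plate-corrected fluorescence ratio at least 3 library SD, with starting fluorescence B-score inside 5 SD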
Target sequence (Q96LB2 whole entry, looked up): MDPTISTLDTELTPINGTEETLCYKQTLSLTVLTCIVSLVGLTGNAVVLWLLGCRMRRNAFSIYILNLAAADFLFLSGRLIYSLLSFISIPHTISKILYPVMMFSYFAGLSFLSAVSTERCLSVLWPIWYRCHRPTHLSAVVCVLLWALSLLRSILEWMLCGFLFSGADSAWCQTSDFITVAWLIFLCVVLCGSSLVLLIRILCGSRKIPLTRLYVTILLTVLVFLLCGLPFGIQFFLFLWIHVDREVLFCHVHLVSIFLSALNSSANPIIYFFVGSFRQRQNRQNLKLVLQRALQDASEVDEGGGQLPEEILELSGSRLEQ
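Assay system: MrgX1-expressing HEK293 cells / Amount: fifteen thousand cells per well / Doses: test compound in the initial addition of three / Timing: cells plated overnight, dye loaded 0.5 h 37 °C, 0.5 h room temperature / Technique: kinetic calcium dye fluorescence, Fluo-4 NW / Control set: positive and negative controls per plate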
MrgX1 antagonist: blocks BAM8-22 activation of human MrgX1 receptor; Q96LB2; AID 588676; B-score at 10 µM; MRGX1-HEK293 calcium flux, Fluo-4, BAM8-22 antagonism; stronger effect = lower value; 310,000 tested, 1.3% active;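 active = calcium-response B-score plate-corrected more than 3 library SD below zero, starting fluorescence within 5 deviations, no agonist response on first addition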;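 also: peak minus trough fluorescence over baseline after final BAM8-22 challenge near maximal dose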
MrgX1 allo act: allosterically activates human MrgX1 receptor signaling; B-score at 10 µM; 310,000 tested, 0.63% active; MrgX1-HEK293, Fluo-4 calcium flux, FDSS; stronger effect = higher value; Q96LB2;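 active = plate-corrected calcium response at least 3 library SD above typical, normal starting fluorescence, not activating the receptor alone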;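 also: compound read alongside a low EC10 to EC30 dose of BAM8-22 agonist; peak minus trough fluorescence over baseline measured at the second addition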
RGS4 pot: RGS4 potentiation or activation; HEK293 M3R/inducible RGS4, carbachol calcium flux Fluo4; stronger effect = lower value; B-score at 10 µM; 310,000 tested, 0.92% active; AID 463111;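 active = B-score of the integrated calcium signal more than 4 SD below the library mean, with starting fluorescence not abnormally high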;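 also: negative B-score means reduced calcium response which marks RGS4 activation or potentiation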
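Test system: HEK293 cells with stable M3R and inducible RGS4; also added: carbachol at ECmax as muscarinic agonist stimulus; schedule: dye loading 30 min 37 °C, buffer rest 30 min RT; technique: kinetic calcium fluorescence imaging with Fluo4-AM dye, 2 µM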
RGS4 inh: human RGS4 inhibition | P49798 | HEK293 M3R/RGS4 inducible, Fluo-4 calcium flux; stronger effect = higher value; triggered by carbachol at its EC20 | 310,000 tested, 0.45% active | B-score at 10 µM;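 active = B-score, a plate-corrected calcium signal, over three deviations above library mean, with baseline fluorescence within five deviations of library mean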;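 also: RGS4 expression induced by doxycycline in cells with stable M3 receptor; B-score is computed from the integrated fluorescence ratio over baseline after carbachol; higher B-score means a larger calcium signal and so more RGS4 inhibition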
Target sequence (P49798 whole entry, looked up): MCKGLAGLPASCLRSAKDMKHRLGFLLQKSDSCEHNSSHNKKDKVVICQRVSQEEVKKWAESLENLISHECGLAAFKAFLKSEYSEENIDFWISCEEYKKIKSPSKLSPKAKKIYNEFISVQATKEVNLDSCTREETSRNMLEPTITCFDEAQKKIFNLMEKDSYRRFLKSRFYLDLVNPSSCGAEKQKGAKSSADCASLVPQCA
MrgX1 antag conf: confirmation of human MrgX1 receptor antagonists; AID 602420; MrgX1-HEK293, BAM8-22 calcium flux, Fluo-4; stronger effect = lower value; shares compounds with MrgX1 antagonist; 2,300 tested, 19% active; remaining BAM8-22 calcium response % of control (stronger effect = lower value), % at 10 µM;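 active = remaining agonist calcium response no higher than 100% minus 3 SD of agonist-only control wells, with starting fluorescence near control levels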;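 also: agonist BAM8-22 given at a near maximal EC90 to ECmax level; peak minus minimum fluorescence divided by baseline after agonist addition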
HEK293 Ca flux: activity in parental HEK293 cells lacking MrgX1; AID 624111; fluorescence ratio F(max-min)/F0 at 10 µM; 4,000 tested, 2% active; shares compounds with MrgX1 antagonist; Fluo-4 calcium fluorescence, FDSS;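 active = duplicate-averaged calcium fluorescence ratio at least three times the standard deviation of buffer wells, a nonspecific response in parental cells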
HEK293 Ca counter: activity in parental HEK293 cells without MrgX1. shares compounds with MrgX1 antagonist. parental HEK293 calcium flux, Fluo-4 fluorescence ratio; stronger effect = higher value. 4,000 tested, 0.4% active. fluorescence ratio F(max-min)/F0 at 10 µM;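 active = calcium fluorescence ratio, averaged over duplicates, at least 3 SD of the buffer-well ratio, meaning a nonspecific response in receptor-free cells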;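 also: untransfected parental HEK293 lacking MrgX1 used as counterscreen for MrgX1 allosteric activators; fluorescence change taken during the second addition on a kinetic imager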
HEK293 Ca cntr2: MrgX1 activator counter-screen hit in parental HEK293 cells; shares compounds with MrgX1 antagonist; AID 624115; Fluo-4 calcium fluorescence (FDSS); stronger effect = higher value; 4,000 tested, 8.7% active; fluorescence ratio F(max-min)/F0 at 10 µM;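 active = calcium fluorescence ratio at least three times the spread of buffer wells, meaning a non-specific response in parental cells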
Each line names hits and unclear results; the compound was inactive in the other large screens (follow-up assays come after a bar, where shown).

Cc1ccc(C)c2nc3sc(C(=O)N4CCCc5ccccc54)c(N)c3cc12	MrgX1 antagonist -5.4, RGS4 pot -7 | MrgX1 antag conf inactive | HEK293 Ca flux inactive | HEK293 Ca counter inactive | HEK293 Ca cntr2 51
O=S(=O)(NCc1ccccn1)c1ccccn1	none
COCCn1c(SCC(=O)N2CC(=O)Nc3ccccc32)nnc1-c1ccoc1C	MrgX1 antagonist -10.9 | MrgX1 antag conf inactive | HEK293 Ca flux inactive | HEK293 Ca counter inactive | HEK293 Ca cntr2 inactive
N/C(=N\OC(=O)COc1ccc([N+](=O)[O-])cc1)c1ccncc1	none
Cc1cccc(N2CCN(C(=S)NCCc3ccccc3)CC2)c1C	none
Cc1cc(C)c(C#N)c(SCCN2CCOCC2)n1	none
O=C(Nc1ncccc1O)c1ccc(S(=O)(=O)Nc2ccccc2)cc1	none
COC(=O)c1c(NC(=O)CSc2ccccc2N)sc(C)c1C	MrgX1 antagonist -4.68 | MrgX1 antag conf inactive | HEK293 Ca flux inactive | HEK293 Ca counter inactive | HEK293 Ca cntr2 inactive
Cc1ccc(C(=O)NCCCN2CCOCC2)c(C)c1	none
Cc1cccc(C)c1OC(=O)CN(c1ccc(Cl)cc1)S(C)(=O)=O	MrgX1 antagonist -7.1 | MrgX1 antag conf inactive | HEK293 Ca flux inactive | HEK293 Ca counter inactive | HEK293 Ca cntr2 inactive
CCCNC(=O)c1cccc(NC(=O)C(C)C)c1	MrgX1 antagonist -7.27 | MrgX1 antag conf inactive | HEK293 Ca flux inactive | HEK293 Ca counter inactive | HEK293 Ca cntr2 47.8
O=c1[nH]n(Cc2ccccc2)c2ccccc12	none
O=C(CSc1nnc(C2COc3ccccc3O2)o1)N1CCCc2ccccc21 (configuration not stated)	MrgX1 antagonist -4.5 | MrgX1 antag conf inactive | HEK293 Ca flux inactive | HEK293 Ca counter inactive | HEK293 Ca cntr2 inactive
CCCn1cc(SCC(=O)NCc2ccco2)c2ccccc21	MrgX1 antagonist -9 | MrgX1 antag conf inactive | HEK293 Ca flux inactive | HEK293 Ca counter inactive | HEK293 Ca cntr2 inactive
CCOC(=O)c1c(C)[nH]c(C(=O)OCc2csc(CC(=O)Nc3ccccc3C)n2)c1C	none
Cc1nonc1C1CCCN1C(=O)c1cc(COc2ccc(F)cc2Cl)on1 (configuration not stated)	MrgX1 antagonist -8.8 | MrgX1 antag conf inactive | HEK293 Ca flux inactive | HEK293 Ca counter inactive | HEK293 Ca cntr2 inactive
CCC(C)c1ccccc1NC(=O)COC(=O)c1ccc2[nH]c3c(c2c1)CCCC3 (configuration not stated)	MrgX1 antagonist -7.4 | MrgX1 antag conf inactive | HEK293 Ca flux inactive | HEK293 Ca counter inactive | HEK293 Ca cntr2 inactive
Cc1ccccc1C(=O)Nc1cccc(-c2ccc(N3CCOCC3)nn2)c1	MrgX1 antagonist -5 | MrgX1 antag conf inactive | HEK293 Ca flux inactive | HEK293 Ca counter inactive | HEK293 Ca cntr2 inactive
CCCCN1C(=O)NC(NC(=O)c2ccco2)(C(F)(F)F)C1=O (configuration not stated)	none
Cc1ccc2c(c1)nnn2C1CCN(S(=O)(=O)c2ccc(C(=O)N(C)C)cc2)CC1	MrgX1 antagonist -7.04 | MrgX1 antag conf inactive | HEK293 Ca flux inactive | HEK293 Ca counter inactive | HEK293 Ca cntr2 inactive
Nc1nc(N)c(Cc2ccc(Cl)cc2Cl)c(N)n1	MrgX1 antagonist -4.8 | MrgX1 antag conf 71% | HEK293 Ca flux inactive | HEK293 Ca counter inactive | HEK293 Ca cntr2 inactive
CC1CCN(CCCOc2ccc(Cl)cc2Br)CC1	none
CC(C)CC(c1nnnn1CC1CCCO1)N1CCN(Cc2ccc3c(c2)OCO3)CC1 (configuration not stated)	MrgX1 antagonist -4.99 | MrgX1 antag conf inactive | HEK293 Ca flux inactive | HEK293 Ca counter inactive | HEK293 Ca cntr2 inactive
CCn1c(C)cc(/C=C2/SC(=S)NC2=O)c1C	none
COc1ccccc1N(CC(O)CN1CCOCC1)S(=O)(=O)c1ccccc1 (configuration not stated)	none
O=C(Oc1ccccc1)N1CCCC1	none
Cc1cc2oc(=O)cc(CN3CCOCC3)c2cc1C(C)C	none
C=CCN1C(=O)c2cccc3c(Br)ccc(c23)C1=O	MrgX1 antagonist -7.62 | MrgX1 antag conf inactive | HEK293 Ca flux inactive | HEK293 Ca counter inactive | HEK293 Ca cntr2 inactive
CCCCn1c(N)c(N(CCOC)C(=O)C2CC(=O)N(Cc3ccc(C)cc3)C2)c(=O)[nH]c1=O (configuration not stated)	none
CC(=O)Nc1ccc(S(=O)(=O)NCC2CCC(C(=O)NC(C)c3ccccc3)CC2)cc1 (configuration not stated)	MrgX1 antagonist -6.05 | MrgX1 antag conf inactive | HEK293 Ca flux inactive | HEK293 Ca counter inactive | HEK293 Ca cntr2 inactive
CC(Oc1ccc(Br)cc1)C(=O)Nn1c(=S)[nH]c2ncccc2c1=O (configuration not stated)	none
COc1ccc(CCNc2cc(=O)[nH]c(N)n2)cc1	MrgX1 antagonist -6.79 | MrgX1 antag conf inactive | HEK293 Ca flux inactive | HEK293 Ca counter inactive | HEK293 Ca cntr2 inactive
Cc1cc(=O)n2c3ccccc3n(CC(O)CN3CCCC3)c2c1C#N (configuration not stated)	MrgX1 antagonist -5.3 | MrgX1 antag conf inactive | HEK293 Ca flux inactive | HEK293 Ca counter inactive | HEK293 Ca cntr2 inactive
Cc1ccc(-c2noc(C3CCN(C(=O)Nc4ccc(C#N)cc4)CC3)n2)o1	MrgX1 antagonist -4.6 | MrgX1 antag conf 76% | HEK293 Ca flux inactive | HEK293 Ca counter inactive | HEK293 Ca cntr2 inactive
CCOC(=O)c1sc(=S)n(-c2ccccc2)c1N	none
CCOc1ccccc1N1CCN(C/C=C/c2ccc(N(C)C)cc2)CC1	MrgX1 antagonist -4.7 | MrgX1 antag conf inactive | HEK293 Ca flux inactive | HEK293 Ca counter inactive | HEK293 Ca cntr2 inactive
CCCCC(=O)Nc1ccc(C(=O)Nc2ccc(S(=O)(=O)Nc3ccc(C)cc3)cc2)cc1	none
O=C(CN1C(=O)NC2(CCCC2)C1=O)N1CCN(S(=O)(=O)c2ccccc2F)CC1	none
COc1ccc(C(=O)C(CCCCC(CN(C)C)C(=O)c2ccc(OC)cc2)CN(C)C)cc1 (configuration not stated)	none
O=C(CSc1nnc(CNc2cccc(C(F)(F)F)c2)n1Cc1ccco1)NCc1ccco1	none
CO/N=C/NC(=O)C1=NOC(CNc2ncc(C(F)(F)F)cc2Cl)C1 (configuration not stated)	none
O=C(Nc1nnc(C2CC2)s1)c1ccc(Cl)c(S(=O)(=O)N2CCc3ccccc3C2)c1	MrgX1 antagonist -6.35 | MrgX1 antag conf 62.8% | HEK293 Ca flux inactive | HEK293 Ca counter inactive | HEK293 Ca cntr2 inactive
CN(C)C(CNC(=O)c1ccc(NS(=O)(=O)c2ccc(F)cc2)cc1)c1ccco1 (configuration not stated)	MrgX1 antagonist -6.1 | MrgX1 antag conf inactive | HEK293 Ca flux inactive | HEK293 Ca counter inactive | HEK293 Ca cntr2 inactive
CCCn1nc(NS(C)(=O)=O)c2cc3cccc(C)c3nc21	none
